Activity calls are given as the source filed them. The calls are words filed in the database; no cut-off is given here.
What was measured:
Mus musculus [1] = experiment: Toxicity in human HCT116 cells xenografted Rag1 knockout mouse assessed as body weight loss at 20 mg/kg, ip qd measured after 10 days relative to untreated control; format: organism-based, HCT-116; parameters: dose 20 mg/kg, route intraperitoneal; settings: in vivo, 240 h
Procedure, shortened: (§1)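 Female specific-pathogen-free Rag1−/− mice carrying subcutaneous HCT-116 tumours, given 20 mg/kg ip daily for 14 days in a DMSO/PEG-400/hydroxypropyl-β-cyclodextrin/water vehicle; controls received vehicle; n = 7 per group. Bodyweight recorded daily; mice culled if loss exceeded 20% of starting weight.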

[2] = target: Phosphatidylinositol 4,5-bisphosphate 3-kinase catalytic subunit alpha isoform (Homo sapiens, UniProt P42336, E545K); experiment: Inhibition of recombinant PI3K p110alpha E545K mutant using L-alpha-phosphatidylinositol as substrate and [gamma33P]ATP after 60 mins by thin layer chromatographic technique
[3] = target: Phosphatidylinositol 4,5-bisphosphate 3-kinase catalytic subunit alpha isoform (Homo sapiens, UniProt P42336, H1047R); experiment: Inhibition of PI3K […] H1047R mutant-mediated PKB phosphorylation at Ser473 in human HCT116 cells after 15 mins by immunoblot analysis; format: cell-based, HCT-116
Procedure, shortened: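 HCT-116 cells in MEM alpha with 10% FBS and penicillin/streptomycin were seeded, grown 1 day, then serum-starved overnight. They were exposed to a range of inhibitor concentrations in DMSO (0.1% final) for 15 min, then stimulated with 500 nM insulin for 5 min. Phospho-PKB (Ser473 or Thr308) was detected by immunoblotting.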

[4] = Inhibition of PKA assessed as residual activity at 10 uM
[5] = target: T1, Phosphatidylinositol 4,5-bisphosphate 3-kinase catalytic subunit alpha isoform (Homo sapiens, UniProt P42336); settings: 100 nM
[6] = Selectivity ratio of IC50 for PI3K p110delta to IC50 for PI3K p110alpha
Mus musculus [7] = experiment: Toxicity in human HCT116 cells xenografted Rag1 knockout mouse assessed as body weight loss at 20 mg/kg, ip qd measured up to day 10; format: organism-based, HCT-116; parameters: dose 20 mg/kg, route intraperitoneal; settings: in vivo; procedure, shortened: as §1
[8] = target: Insulin receptor (Homo sapiens) (UniProt P06213); experiment: Inhibition of IR assessed as residual activity at 1 uM
[9] = Selectivity ratio of IC50 for PI3K p110beta to IC50 for PI3K p110alpha
[10] = target: Ribosomal protein S6 kinase alpha-1 (Homo sapiens) (UniProt Q15418); experiment: Inhibition of RSK1 assessed as residual activity at 10 uM
[11] = target: Mitogen-activated protein kinase 14 (Homo sapiens) (UniProt Q16539); experiment: Inhibition of p38alpha assessed as residual activity at 10 uM
[12] = target: Dual specificity mitogen-activated protein kinase kinase 1 (Homo sapiens) (UniProt Q02750); experiment: Inhibition of MKK1 assessed as residual activity at 10 uM
[13] = target: Misshapen-like kinase 1 (Homo sapiens) (UniProt Q8N4C8); experiment: Inhibition of MINK1 assessed as residual activity at 10 uM
[14] = Inhibition of PKA assessed as residual activity at 1 uM
[15] = target: Ribosomal protein S6 kinase alpha-1 (Homo sapiens) (UniProt Q15418); experiment: Inhibition of RSK1 assessed as residual activity at 1 uM
[16] = target: T1, Phosphatidylinositol 4,5-bisphosphate 3-kinase catalytic subunit alpha isoform; settings: 100 nM; remark: listed apart in the source
HCT-116 = experiment: Antitumor activity against human HCT116 cells xenografted in Rag1 knockout mouse assessed as tumor growth inhibition at 20 mg/kg, ip qd for 14 days relative to untreated control; format: functional; settings: HCT-116, ip, 336 h, route intraperitoneal, read-out: GI
Procedure, shortened: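 Female specific-pathogen-free Rag1−/− mice, age-matched, inoculated subcutaneously with 5×10⁶ HCT-116 cells in PBS. Dosed ip at 20 mg/kg q.d. for 14 days in 7.5% DMSO/42.5% PEG-400/20% hydroxypropyl-β-cyclodextrin/30% water; controls received vehicle only; n = 7 per group. Tumour volume measured three times weekly; 1-way ANOVA with Holm-Sidak comparison at study end.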

[17] = target: Serine/threonine-protein kinase mTOR (Homo sapiens, UniProt P42345); experiment: Inhibition of mTOR

T1 sequence (P42336 whole entry, canonical isoform): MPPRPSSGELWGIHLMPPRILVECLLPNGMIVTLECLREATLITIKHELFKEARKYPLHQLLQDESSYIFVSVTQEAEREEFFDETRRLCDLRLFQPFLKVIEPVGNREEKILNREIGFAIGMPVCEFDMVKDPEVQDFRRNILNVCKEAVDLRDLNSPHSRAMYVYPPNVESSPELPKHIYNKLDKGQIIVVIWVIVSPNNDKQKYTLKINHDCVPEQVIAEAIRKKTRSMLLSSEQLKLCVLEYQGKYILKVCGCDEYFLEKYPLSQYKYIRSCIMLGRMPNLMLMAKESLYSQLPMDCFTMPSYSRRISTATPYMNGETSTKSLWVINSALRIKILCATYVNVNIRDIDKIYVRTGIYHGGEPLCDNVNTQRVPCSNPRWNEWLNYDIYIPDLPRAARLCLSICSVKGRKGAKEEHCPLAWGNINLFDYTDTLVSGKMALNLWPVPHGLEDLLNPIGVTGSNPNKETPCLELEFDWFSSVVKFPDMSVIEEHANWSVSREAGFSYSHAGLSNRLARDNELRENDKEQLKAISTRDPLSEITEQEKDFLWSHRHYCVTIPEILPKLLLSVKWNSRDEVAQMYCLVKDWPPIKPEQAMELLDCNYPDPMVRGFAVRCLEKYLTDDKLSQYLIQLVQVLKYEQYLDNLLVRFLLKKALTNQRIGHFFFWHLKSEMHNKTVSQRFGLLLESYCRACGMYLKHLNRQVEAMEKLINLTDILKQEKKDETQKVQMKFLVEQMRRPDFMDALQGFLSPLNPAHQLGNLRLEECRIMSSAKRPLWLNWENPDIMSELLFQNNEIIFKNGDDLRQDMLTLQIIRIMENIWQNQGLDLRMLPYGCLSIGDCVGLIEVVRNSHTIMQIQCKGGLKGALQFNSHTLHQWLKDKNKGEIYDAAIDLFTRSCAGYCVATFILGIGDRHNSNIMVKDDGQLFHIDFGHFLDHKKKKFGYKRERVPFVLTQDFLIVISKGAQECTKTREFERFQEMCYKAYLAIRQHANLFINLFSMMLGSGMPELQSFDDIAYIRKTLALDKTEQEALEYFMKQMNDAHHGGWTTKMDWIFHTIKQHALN
Ribosomal protein S6 kinase alpha-1 (Homo sapiens), sequence (Q15418 whole entry, canonical isoform): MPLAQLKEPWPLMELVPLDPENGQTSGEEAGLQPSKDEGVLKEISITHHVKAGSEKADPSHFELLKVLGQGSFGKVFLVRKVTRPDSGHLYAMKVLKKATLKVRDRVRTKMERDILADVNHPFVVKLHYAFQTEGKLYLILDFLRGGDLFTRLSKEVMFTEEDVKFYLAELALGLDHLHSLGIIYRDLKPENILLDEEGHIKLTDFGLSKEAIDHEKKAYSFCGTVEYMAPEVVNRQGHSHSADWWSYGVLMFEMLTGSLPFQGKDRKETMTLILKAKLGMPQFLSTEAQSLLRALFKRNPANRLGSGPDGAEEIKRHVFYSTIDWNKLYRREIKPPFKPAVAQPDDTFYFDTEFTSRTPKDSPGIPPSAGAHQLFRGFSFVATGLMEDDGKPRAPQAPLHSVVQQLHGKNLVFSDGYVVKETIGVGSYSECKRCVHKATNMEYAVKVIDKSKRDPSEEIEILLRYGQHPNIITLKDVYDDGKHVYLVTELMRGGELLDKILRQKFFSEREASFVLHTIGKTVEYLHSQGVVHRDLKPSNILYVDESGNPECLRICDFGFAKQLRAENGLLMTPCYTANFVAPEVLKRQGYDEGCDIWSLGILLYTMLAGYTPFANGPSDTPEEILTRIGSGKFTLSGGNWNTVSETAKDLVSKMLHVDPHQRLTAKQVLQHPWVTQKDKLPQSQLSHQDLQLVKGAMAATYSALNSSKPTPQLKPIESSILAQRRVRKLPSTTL
Misshapen-like kinase 1 (Homo sapiens), sequence (Q8N4C8 whole entry, looked up): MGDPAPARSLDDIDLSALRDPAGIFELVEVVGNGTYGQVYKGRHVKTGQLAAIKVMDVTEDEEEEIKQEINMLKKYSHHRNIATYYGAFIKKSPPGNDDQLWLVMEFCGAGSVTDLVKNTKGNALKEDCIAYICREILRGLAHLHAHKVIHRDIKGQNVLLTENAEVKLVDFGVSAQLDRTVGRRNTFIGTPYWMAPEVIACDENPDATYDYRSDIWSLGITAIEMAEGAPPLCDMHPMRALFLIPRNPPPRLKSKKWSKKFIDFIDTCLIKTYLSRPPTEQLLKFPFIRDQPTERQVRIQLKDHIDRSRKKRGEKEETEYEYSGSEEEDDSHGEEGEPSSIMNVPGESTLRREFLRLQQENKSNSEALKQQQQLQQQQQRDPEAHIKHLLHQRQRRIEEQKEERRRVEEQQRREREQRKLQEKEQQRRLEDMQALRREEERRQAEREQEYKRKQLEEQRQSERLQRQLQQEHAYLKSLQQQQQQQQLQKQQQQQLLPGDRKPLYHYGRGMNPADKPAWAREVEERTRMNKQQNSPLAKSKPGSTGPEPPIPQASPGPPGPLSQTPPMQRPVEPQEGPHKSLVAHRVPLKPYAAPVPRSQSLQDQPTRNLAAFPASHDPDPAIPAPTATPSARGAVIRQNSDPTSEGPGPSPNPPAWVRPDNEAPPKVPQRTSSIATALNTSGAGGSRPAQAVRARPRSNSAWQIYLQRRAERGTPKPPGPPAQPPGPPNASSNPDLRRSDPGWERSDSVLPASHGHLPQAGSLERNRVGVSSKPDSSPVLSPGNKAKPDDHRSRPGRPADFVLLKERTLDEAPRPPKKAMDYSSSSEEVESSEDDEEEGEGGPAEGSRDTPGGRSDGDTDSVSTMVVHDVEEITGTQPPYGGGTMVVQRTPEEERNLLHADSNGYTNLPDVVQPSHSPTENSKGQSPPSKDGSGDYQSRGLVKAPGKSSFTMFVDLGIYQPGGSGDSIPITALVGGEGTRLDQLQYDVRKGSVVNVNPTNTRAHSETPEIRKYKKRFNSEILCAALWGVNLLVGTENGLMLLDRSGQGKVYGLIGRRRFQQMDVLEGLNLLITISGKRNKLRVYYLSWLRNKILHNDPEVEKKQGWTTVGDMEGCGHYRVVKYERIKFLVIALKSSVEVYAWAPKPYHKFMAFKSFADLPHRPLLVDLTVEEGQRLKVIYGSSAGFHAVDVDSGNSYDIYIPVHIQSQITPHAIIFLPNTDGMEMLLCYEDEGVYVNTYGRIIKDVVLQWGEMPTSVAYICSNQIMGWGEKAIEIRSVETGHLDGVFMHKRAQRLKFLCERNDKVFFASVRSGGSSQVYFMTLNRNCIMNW
Dual specificity mitogen-activated protein kinase kinase 1 (Homo sapiens), sequence (Q02750 whole entry): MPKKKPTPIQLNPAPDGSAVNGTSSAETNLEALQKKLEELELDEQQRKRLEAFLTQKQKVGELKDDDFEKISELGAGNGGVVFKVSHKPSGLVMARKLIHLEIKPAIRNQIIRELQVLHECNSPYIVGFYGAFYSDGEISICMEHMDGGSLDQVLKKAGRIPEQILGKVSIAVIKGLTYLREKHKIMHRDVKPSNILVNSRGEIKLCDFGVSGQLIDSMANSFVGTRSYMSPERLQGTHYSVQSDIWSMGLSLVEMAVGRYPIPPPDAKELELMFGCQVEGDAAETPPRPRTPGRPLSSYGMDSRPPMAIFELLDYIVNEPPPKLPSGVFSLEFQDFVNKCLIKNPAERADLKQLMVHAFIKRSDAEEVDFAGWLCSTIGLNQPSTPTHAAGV
Mitogen-activated protein kinase 14 (Homo sapiens), sequence (Q16539 whole entry): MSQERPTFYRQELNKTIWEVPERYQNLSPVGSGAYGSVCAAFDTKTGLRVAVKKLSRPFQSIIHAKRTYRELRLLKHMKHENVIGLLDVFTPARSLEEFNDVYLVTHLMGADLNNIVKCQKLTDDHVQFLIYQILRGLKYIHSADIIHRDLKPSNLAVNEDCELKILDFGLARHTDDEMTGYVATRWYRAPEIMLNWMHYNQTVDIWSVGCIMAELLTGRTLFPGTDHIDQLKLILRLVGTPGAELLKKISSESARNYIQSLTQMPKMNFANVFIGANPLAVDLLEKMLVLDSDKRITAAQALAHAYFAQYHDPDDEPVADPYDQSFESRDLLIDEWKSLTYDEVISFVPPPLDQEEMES
Phosphatidylinositol 4,5-bisphosphate 3-kinase catalytic subunit alpha isoform (Homo sapiens, UniProt P42336, H1047R), sequence (P42336 whole entry H1047R, canonical isoform): as the sequence (P42336 whole entry, canonical isoform) above, with H1047R counted along it
Phosphatidylinositol 4,5-bisphosphate 3-kinase catalytic subunit alpha isoform (Homo sapiens, UniProt P42336, E545K), sequence (P42336 whole entry E545K, canonical isoform): as the sequence (P42336 whole entry, canonical isoform) above, with E545K counted along it

Cc1ccc([N+](=O)[O-])cc1S(=O)(=O)N(C)/N=C/c1cnn2ccc(C#N)cc12
Activity (Mus musculus [1]): 15%
IC50 [2]: 0.7 nM
IC50 [3]: 23 nM
Activity [4]: 1%
inhibition [5]: inactive
Ratio IC50 [6]: 50
Activity (Mus musculus [7]): Non-toxic
Activity [8]: 55%
Ratio IC50 [9]: 50
Activity [10]: 2%
Activity [11]: 9%
Activity [12]: 8%
Activity [13]: 2%
Activity [14]: 1%
Activity [15]: 4%
inhibition [16]: inactive
inhibition in vivo at 20 mg/kg (HCT-116): 39.1%
IC50 [17]: 300 nM

From ChEMBL document CHEMBL1926509, “Discovery of pyrazolo[1,5-a]pyridines as p110α-selective PI3 kinase inhibitors” (Bioorg Med Chem, 2012)
